# From BindingDB's records for doi:10.1021/jm00346a020 (1982)
# pKi: −log10 of the molar value.
# Biological target: T1, Dihydrofolate reductase (Gallus gallus, UniProt P00378)
# T1 sequence (P00378 whole entry): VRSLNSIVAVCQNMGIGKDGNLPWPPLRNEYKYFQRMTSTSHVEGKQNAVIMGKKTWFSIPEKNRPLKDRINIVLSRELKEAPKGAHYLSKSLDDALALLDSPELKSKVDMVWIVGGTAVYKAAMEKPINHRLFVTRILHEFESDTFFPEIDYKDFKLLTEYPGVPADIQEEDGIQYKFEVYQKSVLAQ
# Experiment: Inhibitory activity against chicken Dihydrofolate reductase at pH 7.2.
# In short: (§1)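 DHFR from chicken liver and from bovine liver, each assayed at pH 7.2 by the group's earlier-reported inhibition procedure. Potency is expressed as an apparent inhibition constant, reported as log(1/Ki app).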
row,SMILES,pKi
1,COCCOc1cccc(Cc2cnc(N)nc2N)c1,4.83

# Biological target: T1, Dihydrofolate reductase
# Experiment: Inhibitory activity against chicken dihydrofolate reductase at pH 7.2.
row,SMILES,pKi
1,Nc1ncc(Cc2ccccc2)c(N)n1,4.71
2,Cc1cccc(Cc2cnc(N)nc2N)c1,4.72
3,Nc1ncc(Cc2cccc(F)c2)c(N)n1,4.70
4,Nc1ncc(Cc2ccc([N+](=O)[O-])cc2)c(N)n1,4.37
5,Nc1ncc(Cc2ccc(F)cc2)c(N)n1,4.79
6,Nc1ncc(Cc2cccc(Cl)c2)c(N)n1,5.01
7,COc1ccc(Cc2cnc(N)nc2N)cc1C(F)(F)F,4.99
8,CN(C)c1ccc(Cc2cnc(N)nc2N)cc1,4.01
9,Nc1ncc(Cc2ccc(OC(F)(F)F)cc2)c(N)n1,4.26
10,CCCCOCc1cccc(Cc2cnc(N)nc2N)c1,5.17
11,CC(=O)Nc1ccc(Cc2cnc(N)nc2N)cc1,4.26
12,Nc1ncc(Cc2cccc(I)c2)c(N)n1,4.79
13,"COCCOc1c(OC)cc(Cc2cnc(N)nc2N)cc1OC [5-[3,5-Dimethoxy-4-(2-methoxy-ethoxy)-benzyl]-pyrimidine-2,4-diamine]",3.64
14,COc1ccc(Cc2cnc(N)nc2N)cc1OC [Diaveridine],4.46

# Biological target: T2, Dihydrofolate reductase (Bos taurus, UniProt P00376)
# T2 sequence (P00376 whole entry): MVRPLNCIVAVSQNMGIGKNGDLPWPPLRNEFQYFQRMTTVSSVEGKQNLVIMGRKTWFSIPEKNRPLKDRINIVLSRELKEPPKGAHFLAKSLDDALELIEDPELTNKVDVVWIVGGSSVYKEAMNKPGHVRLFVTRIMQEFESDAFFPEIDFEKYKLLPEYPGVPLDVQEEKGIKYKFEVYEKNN
# Experiment: Inhibitory activity against bovine liver Dihydrofolate reductase at pH 7.2.
# In short: as §1
row,SMILES,pKi
1,Nc1ncc(Cc2cc(O)cc(O)c2)c(N)n1,3.39
2,COCCOc1cccc(Cc2cnc(N)nc2N)c1,5.58
3,COCCOc1ccc(Cc2cnc(N)nc2N)cc1OCCOC,5.17
4,CCCCCCOc1ccc(Cc2cnc(N)nc2N)cc1,5.55
5,COCCOc1ccc(Cc2cnc(N)nc2N)cc1,5.31
6,NC(=O)COc1cccc(Cc2cnc(N)nc2N)c1,5.27
7,"CCCCCCCOc1ccc(Cc2cnc(N)nc2N)cc1 [5-(4-Heptyloxy-benzyl)-pyrimidine-2,4-diamine]",5.45

# Biological target: T2, Dihydrofolate reductase
# Experiment: Inhibitory activity against bovine liver dihydrofolate reductase at pH 7.2.
row,SMILES,pKi
1,Nc1ncc(Cc2ccc(O)c(O)c2)c(N)n1,4.59
2,Nc1ncc(Cc2ccc([N+](=O)[O-])cc2)c(N)n1,5.43
3,Nc1ncc(Cc2cccc(Br)c2)c(N)n1,5.81
4,Nc1ncc(Cc2ccc(F)cc2)c(N)n1,5.51
5,Nc1ncc(Cc2cccc(Cl)c2)c(N)n1,5.80
6,Nc1ncc(Cc2ccc(Cl)cc2)c(N)n1,5.60
7,Nc1ncc(Cc2cccc(C(F)(F)F)c2)c(N)n1,5.78
8,Nc1ccc(Cc2cnc(N)nc2N)cc1,4.96
9,CN(C)c1ccc(Cc2cnc(N)nc2N)cc1,5.21
10,Nc1ncc(Cc2ccc(Br)cc2)c(N)n1,5.42
11,Cc1ccc(Cc2cnc(N)nc2N)cc1,5.27
12,CC(=O)Nc1ccc(Cc2cnc(N)nc2N)cc1[N+](=O)[O-],5.55
13,"COc1ccc(Cc2cnc(N)nc2N)cc1 [5-(4-Methoxy-benzyl)-pyrimidine-2,4-diamine]",5.35
14,COc1ccc(Cc2cnc(N)nc2N)cc1OC [Diaveridine],5.66
